Measured values from ChEMBL document CHEMBL1255567, “Design, synthesis, and structure-activity relationships of novel bicyclic azole-amines as negative allosteric modulators of metabotropic glutamate receptor 5” (J Med Chem, 2010).
pIC50, pKi: −log10 of the molar value. The source made the active and inactive calls. The calls are words filed in the database; no cut-off is given here.

What was measured:
[1] = molecular target: T1, Metabotropic glutamate receptor 5 (Homo sapiens, UniProt P41594); assay: Modulation of human recombinant mGluR5 expressed in CHO cells assessed as inhibition of glutamate-induced response at 10 uM; assay type: cell-based
Target sequence in this assay (P41594 21-1212 limits assumed): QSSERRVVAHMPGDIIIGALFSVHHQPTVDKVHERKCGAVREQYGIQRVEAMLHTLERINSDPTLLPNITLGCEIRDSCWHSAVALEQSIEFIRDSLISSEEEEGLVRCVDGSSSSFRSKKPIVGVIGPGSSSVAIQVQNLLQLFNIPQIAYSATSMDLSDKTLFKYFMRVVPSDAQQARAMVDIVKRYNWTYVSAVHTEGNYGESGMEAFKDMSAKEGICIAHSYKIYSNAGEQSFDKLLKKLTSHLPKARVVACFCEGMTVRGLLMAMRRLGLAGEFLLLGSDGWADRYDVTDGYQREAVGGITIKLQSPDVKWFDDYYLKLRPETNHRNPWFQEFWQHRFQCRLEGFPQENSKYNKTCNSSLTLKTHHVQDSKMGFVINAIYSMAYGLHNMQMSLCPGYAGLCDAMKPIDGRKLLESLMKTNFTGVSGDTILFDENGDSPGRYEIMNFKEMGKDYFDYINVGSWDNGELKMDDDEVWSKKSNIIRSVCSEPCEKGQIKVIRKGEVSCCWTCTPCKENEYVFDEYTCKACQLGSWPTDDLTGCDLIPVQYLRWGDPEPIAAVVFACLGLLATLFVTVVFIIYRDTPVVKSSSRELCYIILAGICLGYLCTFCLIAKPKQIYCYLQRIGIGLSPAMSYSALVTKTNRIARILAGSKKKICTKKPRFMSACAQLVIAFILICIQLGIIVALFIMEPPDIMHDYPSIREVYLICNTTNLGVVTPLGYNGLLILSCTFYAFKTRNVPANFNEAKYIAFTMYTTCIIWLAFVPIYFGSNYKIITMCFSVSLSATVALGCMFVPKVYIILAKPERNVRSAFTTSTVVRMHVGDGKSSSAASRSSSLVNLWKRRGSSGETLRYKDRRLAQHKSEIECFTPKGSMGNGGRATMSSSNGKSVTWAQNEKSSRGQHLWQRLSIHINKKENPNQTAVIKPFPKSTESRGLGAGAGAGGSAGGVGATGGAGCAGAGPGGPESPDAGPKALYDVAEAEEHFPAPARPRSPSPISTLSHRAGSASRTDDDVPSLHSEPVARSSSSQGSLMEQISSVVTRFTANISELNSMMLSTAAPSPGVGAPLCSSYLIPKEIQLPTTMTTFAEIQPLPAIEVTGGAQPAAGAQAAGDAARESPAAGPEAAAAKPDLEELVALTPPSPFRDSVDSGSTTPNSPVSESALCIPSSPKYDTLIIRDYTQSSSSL

[2] = molecular target: T1, Metabotropic glutamate receptor 5; assay: Modulation of human recombinant mGluR5 expressed in CHO cells assessed as inhibition of glutamate-induced response; assay type: cell-based
In short: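 Aequorin cell line with doxycycline-inducible human mGluR5, induced 18 h (600 ng/mL). Cells loaded with coelenterazine-h ≥4 h at room temperature, preincubated with compound ≥3 min, then challenged with glutamate at EC80. Luminescence read on FDSS 6000, normalized to digitonin or 20 μM ATP wells. IC50 from sigmoidal fit; mean of two determinations.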
Target sequence in this assay (P41594 whole entry): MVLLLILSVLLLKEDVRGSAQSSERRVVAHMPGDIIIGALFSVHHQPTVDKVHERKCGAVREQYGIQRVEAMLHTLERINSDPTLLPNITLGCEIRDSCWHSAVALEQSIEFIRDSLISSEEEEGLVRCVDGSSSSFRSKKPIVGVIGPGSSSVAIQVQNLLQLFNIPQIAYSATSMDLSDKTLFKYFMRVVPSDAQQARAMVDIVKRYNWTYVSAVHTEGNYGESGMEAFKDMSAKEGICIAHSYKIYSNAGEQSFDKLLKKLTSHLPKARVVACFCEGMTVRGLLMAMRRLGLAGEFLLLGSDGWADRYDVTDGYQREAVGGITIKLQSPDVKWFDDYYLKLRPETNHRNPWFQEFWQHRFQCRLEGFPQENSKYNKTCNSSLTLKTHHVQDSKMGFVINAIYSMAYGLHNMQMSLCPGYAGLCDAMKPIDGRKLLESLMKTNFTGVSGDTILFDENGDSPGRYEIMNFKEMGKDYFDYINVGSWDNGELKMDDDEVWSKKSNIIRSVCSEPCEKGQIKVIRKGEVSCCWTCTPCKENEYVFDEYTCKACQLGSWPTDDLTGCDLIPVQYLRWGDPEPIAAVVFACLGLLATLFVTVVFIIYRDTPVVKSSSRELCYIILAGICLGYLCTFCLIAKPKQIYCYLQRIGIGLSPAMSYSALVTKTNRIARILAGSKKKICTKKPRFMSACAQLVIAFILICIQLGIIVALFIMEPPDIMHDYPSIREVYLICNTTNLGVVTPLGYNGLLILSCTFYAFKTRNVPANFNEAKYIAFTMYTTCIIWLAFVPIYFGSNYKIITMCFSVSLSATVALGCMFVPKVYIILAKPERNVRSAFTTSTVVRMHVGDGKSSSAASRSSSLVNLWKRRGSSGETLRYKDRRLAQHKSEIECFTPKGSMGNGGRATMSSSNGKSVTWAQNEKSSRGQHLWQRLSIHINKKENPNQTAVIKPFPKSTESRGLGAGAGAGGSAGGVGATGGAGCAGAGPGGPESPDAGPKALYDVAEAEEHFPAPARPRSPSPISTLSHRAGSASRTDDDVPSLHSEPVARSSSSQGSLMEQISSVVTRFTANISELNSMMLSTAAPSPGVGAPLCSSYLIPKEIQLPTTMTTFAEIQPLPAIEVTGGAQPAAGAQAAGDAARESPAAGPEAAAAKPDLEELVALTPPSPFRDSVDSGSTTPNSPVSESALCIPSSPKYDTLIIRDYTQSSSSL

[3] = molecular target: Metabotropic glutamate receptor 5 (Rattus norvegicus, UniProt P31424); assay: Displacement of [3H]-MPEP from mGluR5 in rat cortical membranes; assay type: cell membranes, Membrane
In short: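 Competition binding against [3H]-MPEP on rat cortical membranes, run in duplicate. Nonspecific binding defined with a 200-fold excess of reference modulator. Incubated 120 min at 4 °C in 0.1 mL, filtered on PEI-presoaked GF-C filters, washed with cold 50 mM Tris-HCl pH 7.4, scintillation counted. Ki reported as mean of two determinations; MPEP used as control.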

Rattus norvegicus [4] = assay: Ex vivo receptor occupancy of mGluR5 receptor in Sprague-Dawley rat brain at 3 mg/kg, ip after 60 mins; assay type: functional; settings: route intraperitoneal
In short: (§1)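 Male Sprague-Dawley rats (n = 4) dosed 3 mg/kg ip in 45% HPβCD. At set times postdose, iv tail-vein 3H-mPEPy tracer; decapitated 2 min later. Striatum and cerebellum sections imaged 12 h on β-imager. %RO derived from striatum:cerebellum signal ratio relative to vehicle animals; mean ± SEM.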

Rattus norvegicus [5] = assay: Ex vivo receptor occupancy of mGluR5 receptor in po dosed Sprague-Dawley rat brain after 60 mins; assay type: functional; settings: 1 h
In short: (§2)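 Male Sprague-Dawley rats (200-250 g, n = 4) dosed ip or po at 0.3, 1, 3, 10, 30 mg/kg in 45% HPβCD. After 60 min, iv 3H-mPEPy tracer; killed 2 min later. Striatal versus cerebellar radioactivity on β-imager gives %RO against vehicle. Dose-occupancy curves fitted.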

Brain = assay: Drug level in Sprague-Dawley rat brain at 3 mg/kg, ip; assay type: ADME, organism-based; set-up: dose 3 mg/kg, route intraperitoneal; settings: in vivo, read-out: Drug uptake
In short: (§3)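 Male Sprague-Dawley rats (200-250 g, n = 4) given 3 mg/kg ip in 45% HPβCD. Trunk blood and brain taken at sacrifice. Brain homogenized at 40 mg/mL in 95:5 water:acetonitrile with 0.1% formic acid. Plasma or homogenate precipitated with acetonitrile, dried, reconstituted and measured by LC/MS/MS.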

[6] = AUC (0 to t) in Sprague-Dawley rat at 2 mg/kg, iv; assay type: ADME, organism-based; set-up: dose 2 mg/kg, route intravenous; settings: plasma
In short: (§4)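 Male Sprague-Dawley rats, 3 per cohort; 2 mg/kg iv or 2 and 10 mg/kg oral gavage. Vehicle 40% hydroxypropyl-βCD:50 mM potassium phosphate pH 6.0 (50:50), 0.5 mg/mL nominal, filtered. Jugular-cannula blood predose and 5 min to 24 h. K2-EDTA plasma, methanol precipitation with internal standard, LC/MS/MS (LLOQ 2.5 ng/mL). Noncompartmental analysis.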

[7] = AUC (0 to t) in Sprague-Dawley rat at 2 mg/kg, po; assay type: ADME, organism-based; set-up: dose 2 mg/kg, route oral; settings: plasma; in short: as §4
[8] = AUC (0 to t) in Sprague-Dawley rat at 10 mg/kg, po; assay type: ADME, organism-based; set-up: dose 10 mg/kg, route oral; settings: plasma; in short: as §4
[9] = Half life in Sprague-Dawley rat at 10 mg/kg, po; assay type: ADME, organism-based; set-up: dose 10 mg/kg, route oral; settings: in vivo; in short: as §4
[10] = Clearance in rhesus monkey at 1 mg/kg, iv; assay type: ADME, organism-based, Macaca mulatta; set-up: dose 1 mg/kg, route intravenous; settings: in vivo
In short: (§5)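 Male Rhesus monkeys, 3 per cohort; 1 mg/kg iv or oral gavage. Vehicle 40% hydroxypropyl-βCD:50 mM potassium phosphate pH 6.0 (50:50), 0.5 mg/mL nominal, filtered. Femoral vein blood predose and 5 min to 24 h. K3EDTA plasma, protein precipitation with internal standard, LC/MS/MS (LLOQ 2.5 ng/mL). Noncompartmental PK parameters.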

[11] = Cmax in Sprague-Dawley rat at 2 mg/kg, iv; assay type: ADME, organism-based; set-up: dose 2 mg/kg, route intravenous; settings: in vivo; in short: as §4
Rattus norvegicus [12] = assay: Ex vivo receptor occupancy of mGluR5 receptor in ip dosed Sprague-Dawley rat brain after 60 mins; assay type: functional; settings: 1 h; in short: as §2
Rattus norvegicus [13] = assay: Ex vivo receptor occupancy of mGluR5 receptor in Sprague-Dawley rat brain at 3 mg/kg, ip after 30 mins; assay type: functional; settings: route intraperitoneal; in short: as §1
[14] = Cmax in Sprague-Dawley rat at 2 mg/kg, po; assay type: ADME, organism-based; set-up: dose 2 mg/kg, route oral; settings: in vivo; in short: as §4
[15] = Cmax in rhesus monkey at 1 mg/kg, po; assay type: ADME, organism-based, Macaca mulatta; set-up: dose 1 mg/kg, route oral; settings: in vivo; in short: as §5
[16] = AUC (0 to t) in rhesus monkey at 1 mg/kg, iv; assay type: ADME, organism-based, Macaca mulatta; set-up: dose 1 mg/kg, route intravenous; settings: plasma; in short: as §5
[17] = AUC (0 to t) in rhesus monkey at 1 mg/kg, po; assay type: ADME, organism-based, Macaca mulatta; set-up: dose 1 mg/kg, route oral; settings: plasma; in short: as §5
[18] = Oral bioavailability in rhesus monkey at 1 mg/kg; assay type: ADME, organism-based, Macaca mulatta; settings: in vivo; in short: as §5
[19] = Cmax in Sprague-Dawley rat at 10 mg/kg, po; assay type: ADME, organism-based; set-up: dose 10 mg/kg, route oral; settings: in vivo; in short: as §4
Rhesus monkey = assay: Cmax in rhesus monkey at 1 mg/kg, iv; assay type: ADME, organism-based, Macaca mulatta; set-up: dose 1 mg/kg, route intravenous; settings: in vivo; in short: as §5
[20] = molecular target: Kappa-type opioid receptor (Homo sapiens) (UniProt P41145); assay: Inhibition of kappa opioid receptor at 10 uM
Rattus norvegicus [21] = assay: Ex vivo receptor occupancy of mGluR5 receptor in Sprague-Dawley rat brain at 3 mg/kg, ip after 24 hrs; assay type: functional, organism-based; set-up: dose 3 mg/kg; in short: as §1
[22] = Volume of distribution in Sprague-Dawley rat at 2 mg/kg, iv; assay type: ADME, organism-based; set-up: dose 2 mg/kg, route intravenous; settings: in vivo; in short: as §4
[23] = Oral bioavailability in Sprague-Dawley rat at 10 mg/kg; assay type: ADME, organism-based; settings: in vivo; in short: as §4
[24] = Half life in rhesus monkey at 1 mg/kg, iv; assay type: ADME, organism-based, Macaca mulatta; set-up: dose 1 mg/kg, route intravenous; settings: in vivo; in short: as §5
[25] = Volume of distribution in rhesus monkey at 1 mg/kg, iv; assay type: ADME, organism-based, Macaca mulatta; set-up: dose 1 mg/kg, route intravenous; settings: in vivo; in short: as §5
[26] = Clearance in Sprague-Dawley rat at 2 mg/kg, iv; assay type: ADME, organism-based; set-up: dose 2 mg/kg, route intravenous; settings: in vivo; in short: as §4
[27] = Half life in rhesus monkey at 1 mg/kg, po; assay type: ADME, organism-based, Macaca mulatta; set-up: dose 1 mg/kg, route oral; settings: in vivo; in short: as §5
Plasma = assay: Drug level in Sprague-Dawley rat plasma at 3 mg/kg, ip; assay type: ADME, organism-based; set-up: dose 3 mg/kg, route intraperitoneal; settings: in vivo; in short: as §3
Rattus norvegicus [28] = assay: Ex vivo receptor occupancy of mGluR5 receptor in Sprague-Dawley rat brain at 3 mg/kg, ip after 2 hrs; assay type: functional; settings: route intraperitoneal; in short: as §1
Rattus norvegicus [29] = assay: (§6) Half life in Sprague-Dawley rat at 2 mg/kg, iv; assay type: ADME, organism-based; set-up: dose 2 mg/kg, route intravenous; settings: in vivo; in short: as §4
[30] = as §6; assay type: ADME, organism-based; set-up: dose 2 mg/kg, route intravenous; settings: Sprague-Dawley, in vivo; in short: as §4
[31] = Oral bioavailability in Sprague-Dawley rat at 2 mg/kg; assay type: ADME, organism-based; settings: in vivo; in short: as §4
[32] = Half life in Sprague-Dawley rat at 2 mg/kg, po; assay type: ADME, organism-based; set-up: dose 2 mg/kg, route oral; settings: in vivo; in short: as §4

Sequence of Metabotropic glutamate receptor 5 (Rattus norvegicus, UniProt P31424) (P31424 whole entry): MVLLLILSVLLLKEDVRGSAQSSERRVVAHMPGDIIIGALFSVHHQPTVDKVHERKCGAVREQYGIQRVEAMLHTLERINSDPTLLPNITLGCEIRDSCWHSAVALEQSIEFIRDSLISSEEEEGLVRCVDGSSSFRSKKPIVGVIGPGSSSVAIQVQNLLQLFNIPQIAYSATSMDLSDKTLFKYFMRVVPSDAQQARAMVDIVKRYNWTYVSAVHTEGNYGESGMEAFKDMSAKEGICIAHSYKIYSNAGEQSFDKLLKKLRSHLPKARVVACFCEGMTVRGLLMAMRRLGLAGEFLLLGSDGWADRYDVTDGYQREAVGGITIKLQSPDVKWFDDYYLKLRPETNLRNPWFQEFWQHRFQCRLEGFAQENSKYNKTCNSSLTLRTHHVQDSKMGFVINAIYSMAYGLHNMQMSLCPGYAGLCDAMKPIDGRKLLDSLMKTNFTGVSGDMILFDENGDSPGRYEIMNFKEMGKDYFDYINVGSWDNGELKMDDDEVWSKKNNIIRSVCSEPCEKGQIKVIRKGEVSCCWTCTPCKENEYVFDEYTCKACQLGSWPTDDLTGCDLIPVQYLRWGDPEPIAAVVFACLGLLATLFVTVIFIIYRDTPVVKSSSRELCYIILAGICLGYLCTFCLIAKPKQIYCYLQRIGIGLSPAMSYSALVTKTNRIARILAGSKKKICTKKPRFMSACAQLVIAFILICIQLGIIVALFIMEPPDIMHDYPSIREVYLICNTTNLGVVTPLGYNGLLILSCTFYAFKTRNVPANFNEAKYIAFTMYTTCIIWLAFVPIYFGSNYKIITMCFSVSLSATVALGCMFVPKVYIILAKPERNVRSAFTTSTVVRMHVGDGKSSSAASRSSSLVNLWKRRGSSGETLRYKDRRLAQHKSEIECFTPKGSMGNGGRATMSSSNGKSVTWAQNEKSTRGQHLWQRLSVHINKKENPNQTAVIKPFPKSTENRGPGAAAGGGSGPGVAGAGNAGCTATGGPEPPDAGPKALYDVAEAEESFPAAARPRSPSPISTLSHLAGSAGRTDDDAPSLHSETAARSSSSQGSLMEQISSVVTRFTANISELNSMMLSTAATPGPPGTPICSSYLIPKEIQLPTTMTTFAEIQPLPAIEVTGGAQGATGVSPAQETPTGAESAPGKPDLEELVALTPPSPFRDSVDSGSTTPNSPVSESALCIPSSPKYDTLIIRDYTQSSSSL
Sequence of Kappa-type opioid receptor (Homo sapiens) (P41145 whole entry): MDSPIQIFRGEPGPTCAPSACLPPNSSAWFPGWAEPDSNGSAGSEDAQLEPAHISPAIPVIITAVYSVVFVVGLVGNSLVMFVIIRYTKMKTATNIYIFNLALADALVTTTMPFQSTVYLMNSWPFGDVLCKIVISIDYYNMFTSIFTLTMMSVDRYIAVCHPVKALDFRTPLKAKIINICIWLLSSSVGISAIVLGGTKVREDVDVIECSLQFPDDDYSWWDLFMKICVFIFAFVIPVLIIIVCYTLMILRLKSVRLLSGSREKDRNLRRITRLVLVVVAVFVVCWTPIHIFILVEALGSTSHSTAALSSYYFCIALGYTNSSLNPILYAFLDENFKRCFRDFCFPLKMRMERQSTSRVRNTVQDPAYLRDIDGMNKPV

N#Cc1cccc(N2CCc3nc(-c4cccnc4)oc3C2)c1
inhibition [1]: 14%

COC(=O)N1CCc2oc(-c3ccccn3)nc2C1
inhibition [1]: 11%

N#Cc1cccnc1N1CCc2oc(-c3ccccc3)nc2C1
pIC50 [2]: 5.92

N#Cc1cccc(S(=O)(=O)N2CCc3nc(-c4ccccn4)oc3C2)c1
inhibition [1]: 14%

N#Cc1cccc(N2CCc3nc(C4CCCCC4)oc3C2)c1
inhibition [1]: 79%

N#Cc1cc(F)cc(N2CCc3nc(-c4ccccn4)sc3C2)c1
inhibition [1]: 52%

N#Cc1cccc(N2CCc3nc(-c4ccccn4)oc3C2)c1
pIC50 [2]: 6.54

N#Cc1cccc(CN2CCc3nc(-c4ccccn4)oc3C2)c1
inhibition [1]: 55%

N#Cc1cc(F)cc(N2CCc3nc(-c4ccccn4)oc3C2)c1
pIC50 [2]: 7.27

N#Cc1cccc(N2CCc3oc(-c4ccncc4)nc3C2)c1
inhibition [1]: 30%

N#Cc1cc(F)cc(N2CCn3cc(-c4ccccn4)nc3C2)c1
pIC50 [2]: 6.82

c1ccc(-c2nc3c(o2)CCN(C2CCNCC2)C3)nc1
inhibition [1]: 0%

N#Cc1cccc(N2CC3N=C(c4ccccn4)OC3C2)c1 (stereo not drawn)
pIC50 [2]: 6.66

CC(C)N1CCc2oc(-c3ccccn3)nc2C1
inhibition [1]: 0%

N#Cc1cccc(N2CCc3nc(C4CCCCN4)oc3C2)c1 (racemic)
inhibition [1]: 79%

N#Cc1cccnc1N1CCc2nc(-c3ccccn3)oc2C1
pIC50 [2]: 6.19

N#Cc1cc(F)cc(N2CCn3nc(-c4ccccn4)nc3C2)c1
pIC50 [2]: 6.46

N#Cc1cc(F)cc(N2CCc3nc(-c4ccccn4)[nH]c3C2)c1
inhibition [1]: 34%

N#Cc1cccc(C(=O)N2CCc3nc(-c4ccccn4)oc3C2)c1
pIC50 [2]: 5.59

N#Cc1cccnc1N1CCc2nc(-c3ccccc3)oc2C1
inhibition [1]: 79%

N#Cc1cccc(N2CCc3oc(-c4ccccn4)nc3C2)c1
pIC50 [2]: 7.22

c1ccc(-c2nc3c(o2)CCN(C2CCCCC2)C3)nc1
inhibition [1]: 0%

CC(C)c1nc2c(o1)CN(c1cccc(C#N)c1)CC2
inhibition [1]: 6%

Cc1nc2c(o1)CCN(c1ncccc1C#N)C2
inhibition [1]: 7%

N#Cc1cccnc1N1CCc2oc(-c3ccccn3)nc2C1
pIC50 [2]: 6.96

N#Cc1cc(F)cc(N2CCc3oc(-c4ccccn4)nc3C2)c1
pKi [3]: 7.77 | Activity (Rattus norvegicus [4]): 45% | pIC50 [2]: 7.55 | ED50 (Rattus norvegicus [5]): > 30 mg/kg | concentration (Brain): 1290 nM

N#Cc1cc(F)cc(N2CCCc3oc(-c4ccccn4)nc3C2)c1
pKi [3]: 7.77 | AUC(0-t) [6]: 2.26 µM·h | AUC(0-t) [7]: 0.7 µM·h | AUC(0-t) [8]: 3.36 µM·h | half-life [9]: 54.6 min | clearance [10]: 16.3 mL/min/kg | Activity (Rattus norvegicus [4]): 82% | Cmax [11]: 5.25 µM | pIC50 [2]: 7.80 | ED50 (Rattus norvegicus [12]): 0.9 mg/kg | Activity (Rattus norvegicus [13]): 85% | Cmax [14]: 620 nM | Cmax [15]: 210 nM | AUC(0-t) [16]: 3.06 µM·h | AUC(0-t) [17]: 0.28 µM·h | bioavailability [18]: 10% | Cmax [19]: 2730 nM | Cmax (Rhesus monkey): 5.08 µM | inhibition [20]: 77% | Activity (Rattus norvegicus [21]): inactive | Vd [22]: 2.38 L/kg | bioavailability [23]: 30% | half-life [24]: 40.2 min | Vd [25]: 0.95 L/kg | clearance [26]: 46.5 mL/min/kg | half-life [27]: 37.8 min | concentration (Plasma): 1430 nM | Activity (Rattus norvegicus [28]): 55% | Drug uptake (Rattus norvegicus [29]): 1096 nM | half-life [30]: 37.2 min | bioavailability [31]: 31% | half-life [32]: 46.2 min

c1ccc(N2CCc3oc(-c4ccccn4)nc3C2)cc1
pIC50 [2]: 6.48
